Measurements taken from article PMC2662489 (Biochemical Journal, 2009).
Where two headings read alike, the source gives them in different places.

What was measured:
MsbA-MIANS [1] = biological target: T1, MsbA-MIANS (Escherichia coli, UniProt P60752); assay: MIANS fluorescence quenching titration of MsbA-MIANS; format: binding; settings: for Concentration-dependent quenching of MIANS fluorescence: titration of MsbA-MIANS with negatively charged drugs
MsbA-MIANS [2] = biological target: T1, MsbA-MIANS; assay: Dual sequential titration of MsbA-MIANS fluorescence quenching; format: binding; settings: for Effect of lipid A pre-binding on ligand binding affinity (in words): ATP at 10 °C, daunorubicin and p[NH]ppA at 23 °C; for Binding affinity of drug after prior binding of nucleotide (in words): ATP bound first, results not shown
In short: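 MIANS-labelled MsbA (100 μg/ml) was prepared by labelling with 10 μM MIANS, quenching with DTE and dialysing. It was held in 100 mM Hepes, 50 mM NaCl, 5 mM MgCl2, 0.05% DM, pH 7.5, at 23 °C, or 10 °C for ATP to prevent hydrolysis. […] Data were fitted to a single-site model for Kd and ΔFmax.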

MsbA [3] = biological target: T2, MsbA (Escherichia coli, UniProt P60752); assay: ATPase activity assay; format: biochemical; settings: ATP 0.05-10 mM, 0.05% DM
T2 sequence (P60752 whole entry): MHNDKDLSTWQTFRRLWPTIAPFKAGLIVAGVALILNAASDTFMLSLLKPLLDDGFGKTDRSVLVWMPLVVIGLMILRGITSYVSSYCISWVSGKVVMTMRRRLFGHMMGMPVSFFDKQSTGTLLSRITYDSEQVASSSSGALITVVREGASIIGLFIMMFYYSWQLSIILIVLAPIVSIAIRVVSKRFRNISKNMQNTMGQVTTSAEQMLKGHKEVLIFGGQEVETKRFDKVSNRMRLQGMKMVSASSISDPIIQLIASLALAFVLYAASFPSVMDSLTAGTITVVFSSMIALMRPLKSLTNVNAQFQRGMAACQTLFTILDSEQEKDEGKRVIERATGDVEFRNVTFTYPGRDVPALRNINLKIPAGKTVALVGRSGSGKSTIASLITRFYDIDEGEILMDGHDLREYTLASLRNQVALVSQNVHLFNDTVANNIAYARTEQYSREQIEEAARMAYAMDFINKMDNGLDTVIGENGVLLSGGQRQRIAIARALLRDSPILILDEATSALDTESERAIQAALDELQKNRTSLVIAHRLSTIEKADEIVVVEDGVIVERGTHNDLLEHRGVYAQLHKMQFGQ
In short: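 Purified His-tagged MsbA (~100 μg/ml in 0.05% (w/v) DM) assayed colorimetrically for free Pi liberated from ATP across varied ATP levels. Labelled enzyme was first reacted with 10 μM MIANS for 2 h at 23 °C in the dark. Unreacted MIANS was quenched with 1 mM DTE before the ATPase measurement.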

MsbA [4] = biological target: T2, MsbA; assay: Modulation of the rate of MsbA labelling by MIANS; format: biochemical
[5] = 23 °C, MsbA 100 μg/ml in 0.05% DM, single-site fit
[6] = Kd, 23 °C, MsbA 100 μg/ml in 0.05% DM, single-site fit
[7] = 10 °C, MsbA 100 μg/ml in 0.05% DM, ligand alone
[8] = 10 °C, titrated after daunorubicin

T1 sequence (P60752 whole entry): as above

`Nc1ncnc2c1ncn2[C@@H]1O[C@H](COP(=O)(O)OP(=O)(O)O)[C@@H](O)[C@H]1O` [ADP] was tested, and the Kd (MsbA-MIANS [1]; [5]) was 130 ± 60 µM and the “Maximal quenching (ΔFmax/F0×100)” value (MsbA-MIANS [1]; [5]) was 8.48±0.4%.
In the case of `Nc1ncnc2c1ncn2[C@@H]1O[C@H](COP(=O)(O)O)[C@@H](O)[C@H]1O` [AMP], the Kd (MsbA-MIANS [1]; [5]) is reported as 800 ± 200 µM and the “Maximal quenching (ΔFmax/F0×100)” value (MsbA-MIANS [1]; [5]) is reported as 7.84±0.80%.
With `Nc1ncnc2c1ncn2[C@@H]1O[C@H](CO[P@](=O)(O)O[P@](=O)(O)O[P@@](=O)(O)S)[C@@H](O)[C@H]1O` [ATP[S], adenosine 5´-[γ-thio]triphosphate] the Kd (MsbA-MIANS [1]; [6]) was 1.82 ± 0.29 µM.
With `Nc1ncnc2c1ncn2[C@@H]1O[C@H](COP(=O)(O)OP(=O)(O)OP(=O)(O)O)[C@@H](O)[C@H]1O` [ATP] the Kd (MsbA-MIANS [1]; [7]) was 3050 ± 430 µM, the “Kd for ATP binding relative to that of p[NH]ppA” value (MsbA-MIANS [1]; ATP at 10 °C versus p[NH]ppA at 23 °C) was > 7 fold and the Kd (MsbA-MIANS [2]; [8]) was 950 ± 230 µM. The “Maximal quenching (ΔFmax/F0×100)” value (MsbA-MIANS [2]; [8]) was 5.45±0.41%, the Kd (MsbA-MIANS [2]; 10 °C, titrated after lipid A) was 2030 ± 300 µM and the “Maximal quenching (ΔFmax/F0×100)” value (MsbA-MIANS [2]; 10 °C, titrated after lipid A) was 12.0±0.78%. For the same molecule, the “Effect of lipid A pre-binding on ligand binding affinity (in words)” value (shortened to “Effect of lipid A pre-binding”) (MsbA-MIANS [2]) was “relatively unaffected”, the Km (MsbA [3]; MIANS-labelled MsbA) was 410 ± 40 µM and the Km (MsbA [3]; unlabelled MsbA) was 520 ± 40 µM.
With `COc1cccc2c1C(=O)c1c(O)c3c(c(O)c1C2=O)C[C@@](O)(C(C)=O)C[C@@H]3O[C@H]1C[C@H](N)[C@H](O)[C@H](C)O1` [Daunorubicin] the “Initial rate of labelling” value (MsbA [4]) was 27.4±2.3 ms^−1, the Labelling efficiency (MsbA [4]) was 87.2±1.3% and the “Initial rate of labelling” value (MsbA [4]; listed as daunorubicin) was “the most”. The “Maximal quenching (ΔFmax/F0×100)” value (MsbA-MIANS [1]; [5]) was “highest quenching”, the Kd (MsbA-MIANS [1]; 23 °C, MsbA reconstituted into egg PC proteoliposomes) was “essentially the same” and the Kd (MsbA-MIANS [1]; Kd, 10 °C, MsbA 100 μg/ml in 0.05% DM, ligand alone) was 2.97 ± 0.23 µM. For the same molecule, the Kd (MsbA-MIANS [1]; [6]) was 4.6 ± 0.2 µM, the Kd (MsbA-MIANS [1]; Kd, 23 °C, MsbA reconstituted into egg PC proteoliposomes) was 4.3 ± 0.79 µM and the “Reduction in binding affinity after pre-binding of lipid A” value (MsbA-MIANS [2]; 10 °C) was ~2 fold. For the same molecule, the “Effect of lipid A pre-binding” value (MsbA-MIANS [2]) was “did not affect”, the “Binding affinity of drug after prior binding of nucleotide (in words)” value (MsbA-MIANS [2]) was “reduced” and the Kd (MsbA-MIANS [2]; Kd, 10 °C, titrated after ATP) was 9.59 ± 0.39 µM. For the same molecule, the Kd (MsbA-MIANS [2]; Kd, 10 °C, titrated after lipid A) was 5.03 ± 0.11 µM and the Kd (MsbA-MIANS [2]; Kd, 23 °C, titrated after lipid A) was 4.42 ± 0.33 µM.
For `O=c1c(O)c(-c2ccc(O)c(O)c2)oc2cc(O)cc(O)c12` [Quercetin], the “Initial rate of labelling” value (MsbA [4]) was 85.0±3.1 ms^−1, the Labelling efficiency (MsbA [4]) was 78.8±1.0% and the Kd (MsbA-MIANS [1]; [6]) was 8.56 ± 0.79 µM.
With `CC(C)[C@@H]1NC(=O)[C@H](C)OC(=O)[C@@H](C(C)C)NC(=O)[C@@H](C(C)C)OC(=O)[C@H](C(C)C)NC(=O)[C@H](C)OC(=O)[C@@H](C(C)C)NC(=O)[C@@H](C(C)C)OC(=O)[C@H](C(C)C)NC(=O)[C@H](C)OC(=O)[C@@H](C(C)C)NC(=O)[C@@H](C(C)C)OC1=O` [Valinomycin] the “Initial rate of labelling” value (MsbA [4]) was 66.8±3.4 ms^−1, the Labelling efficiency (MsbA [4]) was 101±3.2% and the Kd (MsbA-MIANS [1]) was 0.35 ± 0.04 µM.
For `COc1ccc(CCN(C)CCCC(C#N)(c2ccc(OC)c(OC)c2)C(C)C)cc1OC` (centres unmarked) [Verapamil], the “Initial rate of labelling” value (MsbA [4]) was 71.0±2.6 ms^−1, the Labelling efficiency (MsbA [4]) was 82.2±3.6% and the Kd (MsbA-MIANS [1]; [6]) was 1.26 ± 0.09 µM.
`CC[C@]1(O)C[C@@H]2CN(CCc3c([nH]c4ccccc34)[C@@](C(=O)OC)(c3cc4c(cc3OC)N(C)[C@H]3[C@@](O)(C(=O)OC)[C@H](OC(C)=O)[C@]5(CC)C=CCN6CC[C@]43[C@@H]65)C2)C1` [Vinblastine] was tested, and the “Initial rate of labelling” value (MsbA [4]) was 182±3.4 ms^−1, the Labelling efficiency (MsbA [4]) was 105±4.5% and the “Initial rate of labelling” value (MsbA [4]; listed as vinblastine) was “affected the least”. For the same molecule, the Kd (MsbA-MIANS [1]; [6]) was 1.2 ± 0.14 µM and the “Binding affinity of drug after prior binding of nucleotide (in words)” value (MsbA-MIANS [2]) was “reduced”.
`CC1(C)S[C@@H]2[C@H](NC(=O)[C@H](N)c3ccccc3)C(=O)N2[C@H]1C(=O)O` [ampicillin] was tested, and the “Concentration-dependent quenching of MIANS fluorescence” value (shortened to “Concentration-dependent quenching”) (MsbA-MIANS [1]) was “No concentration-dependent quenching”.
With `O=C(O)c1cn(C2CC2)c2cc(N3CCNCC3)c(F)cc2c1=O` [ciprofloxacin] the “Concentration-dependent quenching” value (MsbA-MIANS [1]) was “No concentration-dependent quenching”.
`CCn1cc(C(=O)O)c(=O)c2cc(F)c(N3CCNCC3)cc21` [norfloxacin] was tested, and the “Concentration-dependent quenching” value (MsbA-MIANS [1]) was “No concentration-dependent quenching”.
For `CC1COc2c(N3CCN(C)CC3)c(F)cc3c(=O)c(C(=O)O)cn1c23` (centres unmarked) [ofloxacin], the “Concentration-dependent quenching” value (MsbA-MIANS [1]) was “No concentration-dependent quenching”.
For `Nc1ncnc2c1ncn2[C@@H]1O[C@H](COP(=O)(O)OP(=O)(O)NP(=O)(O)O)[C@@H](O)[C@H]1O` [p[NH]ppA, adenosine 5′-[β,γ-imido]triphosphate], the Kd (MsbA-MIANS [1]; [5]) was 470 ± 30 µM, the Kd (MsbA-MIANS [2]; 23 °C, titrated after lipid A) was 650 ± 80 µM and the “Maximal quenching (ΔFmax/F0×100)” value (MsbA-MIANS [2]; 23 °C, titrated after lipid A) was 23.2±1.2%. The “Effect of lipid A pre-binding” value (MsbA-MIANS [2]) was “relatively unaffected”.
Lipid A was tested, and the Labelling efficiency (MsbA [4]; 23 °C, MIANS:MsbA stoichiometry after 2000 s, drug at ~5-fold its Kd (2-40 μM)) was 118±9.2%, the “Maximal quenching (ΔFmax/F0×100)” value (MsbA-MIANS [1]; [7]) was 6.02±0.11% and the “Increase of ΔFmax for quenching when daunorubicin was bound first” value (MsbA-MIANS [2]) was 2 fold. The “Reduction of binding affinity when ATP was pre-bound” value (MsbA-MIANS [2]; 10 °C) was ~8 fold, the “Maximal quenching (ΔFmax/F0×100)” value (MsbA-MIANS [2]; 10 °C, titrated after ATP) was 17.7±1.0% and the “Maximal quenching (ΔFmax/F0×100)” value (MsbA-MIANS [2]; [8]) was 7.31±0.50%. The “Reduction of binding affinity when p[NH]ppA was pre-bound” value (MsbA-MIANS [2]; 23 °C) was ~3 fold, the “Maximal quenching (ΔFmax/F0×100)” value (MsbA-MIANS [2]; 23 °C, titrated after daunorubicin) was 15.7±1.4% and the “Maximal quenching (ΔFmax/F0×100)” value (MsbA-MIANS [2]; 23 °C, titrated after p[NH]ppA) was 10.9±1.2%.
